Experimental data from different studies.
Each line is one published result; the experiments were not run side by side.
Toll-like receptor 1/2: Toll-like receptor 1/2 (Homo sapiens, UniProt O60603+Q15399)
RORC: Nuclear receptor ROR-gamma (RORC, Homo sapiens, UniProt P51449)
lecA: PA-I galactophilic lectin (lecA, Pseudomonas aeruginosa, UniProt Q05097)
Chymotrypsinogen A: Chymotrypsinogen A (Bos taurus, UniProt P00766)

SMILES	target	test	conditions	endpoint	value
NC(=O)C1=CN([C@@H]2O[C@H](COP(=O)(O)OP(=O)(O)OC[C@H]3O[C@@H](n4cnc5c(N)ncnc54)[C@H](O)[C@@H]3O)[C@@H](O)[C@H]2O)C=CC1	ADH1 (Saccharomyces cerevisiae, UniProt P00330, H16R)	enzyme activity, inhibitor	–	Ki	12000 nM
CNc1ccc([N+](=O)[O-])cc1-n1cnc(-c2ccc(-c3ccccc3)cc2)c1	Toll-like receptor 1/2	reporter gene, agonist	–	EC50	84.7 nM
COc1c(Cl)cccc1COc1ccc2c(c1)N(S(=O)(=O)c1cccc(C(F)(F)F)c1)CC2	RORC	ligand displacement, radioligand	–	IC50	440 nM
O=C(CCn1cc(CCN2CCN(c3cc4c(cc3F)c(=O)c(C(=O)O)cn4C3CC3)CC2)nn1)Nc1ccc(S[C@@H]2O[C@H](CO)[C@H](O)[C@H](O)[C@H]2O)cc1	lecA	ligand displacement, FP	–	Ki	3190 nM
CNc1ccc(C#N)cc1-n1cnc(-c2ccc([N+](=O)[O-])cc2)c1	Toll-like receptor 1/2	reporter gene, agonist	–	EC50	11000 nM
O=S(=O)(c1cccc(Cl)c1)N1CCc2ccc(OCc3c(F)cccc3Cl)cc21	RORC	ligand displacement, radioligand	–	IC50	370 nM
CNc1ccc([N+](=O)[O-])cc1-n1cnc(-c2ccc(C#N)cc2)c1	Toll-like receptor 1/2	reporter gene, agonist	–	EC50	210 nM
Cc1cnc(-c2ccc(-c3ccc(NC(=O)Nc4c(F)cc(F)cc4F)cc3F)c3c2C(=O)NC3)[nH]1	Serine/threonine-protein kinase 24 (STK24, Homo sapiens, UniProt Q9Y6E0)	enzyme activity, inhibitor	–	IC50	41.5 nM
CNc1nc(I)nc2c1ncn2[C@H]1C[C@H](OP(=O)(O)O)[C@]2(COP(=O)(O)O)C[C@H]12	P2Y purinoceptor 1 (Rattus norvegicus, UniProt P49651)	calcium signal, antagonist	–	Kb	5.4 nM
OC[C@@H]1[C@@H](O)[C@H](O)[C@@H](O)[C@@H]2O[C@H]12	Beta-glucosidase (GBA2, Homo sapiens, UniProt Q9HCG7)	enzyme activity, inhibitor	pH 6, lysate	IC50	1160 nM
CNc1ccc([N+](=O)[O-])cc1-n1cnc(-c2ccc(C(C)(C)C)cc2)c1	Toll-like receptor 1/2	reporter gene, agonist	–	EC50	150 nM
O=C(CCn1cc(CN2CCN(c3cc4c(cc3F)c(=O)c(C(=O)O)cn4C3CC3)CC2)nn1)Nc1ccc(S[C@@H]2O[C@H](CO)[C@H](O)[C@H](O)[C@H]2O)cc1	lecA	ligand displacement, FP	–	Ki	4290 nM
CC[C@H](C)[C@H](NC(=O)[C@H](Cc1ccccc1)NC(=O)[C@H](CCC(=O)O)NC(=O)[C@H](CCCCN)NC(=O)[C@H](C)NC(=O)[C@H](C)NC(=O)[C@H](CCC(N)=O)NC(=O)CNC(=O)[C@H](CCC(=O)O)NC(=O)[C@H](CC(C)C)NC(=O)[C@H](Cc1ccc(O)cc1)NC(=O)[C@H](CO)NC(=O)[C@H](CO)NC(=O)[C@@H](NC(=O)[C@H](CC(=O)O)NC(=O)[C@H](CO)NC(=O)[C@@H](NC(=O)[C@H](Cc1ccccc1)NC(=O)[C@@H](NC(=O)CNC(=O)[C@H](CCC(=O)O)NC(=O)[C@H](C)NC(=O)[C@@H](N)Cc1c[nH]cn1)[C@@H](C)O)[C@@H](C)O)C(C)C)C(=O)N[C@@H](C)C(=O)N[C@@H](Cc1c[nH]c2ccccc12)C(=O)N[C@@H](CC(C)C)C(=O)N[C@H](C(=O)N[C@@H](CCCCN)C(=O)NCC(=O)N[C@@H](CCCN=C(N)N)C(=O)NCC(=O)O)C(C)C	Gastric inhibitory polypeptide receptor (Mus musculus, UniProt Q0P543)	reporter gene, agonist, luciferase	–	EC50	> 1000 nM
COc1ccccc1COc1ccc2c(c1)N(S(=O)(=O)c1cccc(C(F)(F)F)c1)CC2	RORC	ligand displacement, radioligand	–	IC50	200 nM
CCCC[C@H](NC(=O)[C@H](CCC(N)=O)NC(=O)[C@H](CO)NC(=O)[C@H](Cc1ccccc1)NC(=O)CCCCCNC(=O)c1ccc(I)cc1)C(=O)N[C@@H](CCCBr)B(O)O	Chymotrypsinogen A	enzyme activity, inhibitor, fluorescence	–	Ki	653 nM
CCn1c(-c2nc3ccc(C(=O)N4CCCC(N)C4)cc3n2C)cc2ccccc21 (centres unmarked)	Muscarinic acetylcholine receptor M2 (CHRM2, Homo sapiens, UniProt P08172)	calcium signal, agonist	–	EC50	> 15800 nM
CNc1ccc([N+](=O)[O-])cc1-n1cnc(-c2ccc3ccccc3c2)c1	Toll-like receptor 1/2	reporter gene, agonist	–	EC50	420 nM
CCCC[C@H](NC(=O)[C@H](CCCCN)NC(=O)[C@H](CO)NC(=O)[C@H](CO)NC(=O)OCc1ccccc1)C(=O)N[C@@H](Cc1ccccc1)B(O)O	Chymotrypsinogen A	enzyme activity, inhibitor, fluorescence	–	Ki	18.1 nM
O=S(=O)(c1cccc(C(F)(F)F)c1)N1CCc2ccc(OCc3c(Cl)cccc3Cl)cc21	RORC	ligand displacement, radioligand	–	IC50	130 nM
CNc1ccc(C(=O)OC)cc1-n1cnc(-c2ccc(C(F)(F)F)cc2)c1	Toll-like receptor 1/2	reporter gene, agonist	–	EC50	> 100000 nM
